Measurements taken from ChEMBL document CHEMBL3853318, “Structure-Based Optimization of Potent, Selective, and Orally Bioavailable CDK8 Inhibitors Discovered by High-Throughput Screening” (J Med Chem, 2016).
pIC50: −log10 of the molar value. ≈ marks a conversion by molar mass, not a printed value. Calls of active or inactive are those of the source. The rule behind the calls is not given here.

Tests used:
[1] = target: T1, Cyclin-dependent kinase 8 (Homo sapiens, UniProt P49336); test: Inhibition of CDK8 in human LS174T cells expressing beta-catenin mutant assessed as suppression of WNT pathway by luciferase reporter gene assay; format: cell-based
Target sequence in this assay (P49336 whole entry, looked up, change not shown): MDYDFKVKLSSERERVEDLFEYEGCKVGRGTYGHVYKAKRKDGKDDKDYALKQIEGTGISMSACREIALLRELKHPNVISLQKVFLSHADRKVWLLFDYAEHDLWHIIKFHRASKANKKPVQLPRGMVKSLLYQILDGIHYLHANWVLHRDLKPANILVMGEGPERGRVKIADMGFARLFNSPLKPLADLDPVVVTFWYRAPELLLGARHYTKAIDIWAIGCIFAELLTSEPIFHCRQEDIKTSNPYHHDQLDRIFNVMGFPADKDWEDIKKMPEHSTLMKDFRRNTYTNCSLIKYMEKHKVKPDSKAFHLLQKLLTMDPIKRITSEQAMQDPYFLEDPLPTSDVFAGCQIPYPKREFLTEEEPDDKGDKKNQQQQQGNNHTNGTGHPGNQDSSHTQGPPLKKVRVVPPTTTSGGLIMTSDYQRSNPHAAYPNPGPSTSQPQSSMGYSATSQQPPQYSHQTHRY

[2] = Volume of distribution at steady state in NMRI mouse at 0.2 mg/kg, iv as bolus dose or 0.5 mg/kg, po via gavage measured over 6 hrs; format: ADME, organism-based; conditions: in vivo, read-out: Vdss
[3] = Kinetic solubility of the compound; format: physicochemical; conditions: read-out: Kinetic_solubility
[4] = target: T1, Cyclin-dependent kinase 8; test: Inhibition of CDK8 in human 7dF3 cells preincubated for 2 hrs followed by beta-oestradiol addition measured after 24 hrs by luciferase reporter gene assay; format: cell-based
Target sequence in this assay (P49336 whole entry): as the sequence (P49336 whole entry, looked up, change not shown) above

[5] = target: Sodium-dependent dopamine transporter (Homo sapiens, UniProt Q01959); test: Displacement of [3H]BTCP from human recombinant dopamine transporter expressed in CHO cells after 120 mins by scintillation counting method; format: cell-based
Chain of Sodium-dependent dopamine transporter (Q01959 whole entry): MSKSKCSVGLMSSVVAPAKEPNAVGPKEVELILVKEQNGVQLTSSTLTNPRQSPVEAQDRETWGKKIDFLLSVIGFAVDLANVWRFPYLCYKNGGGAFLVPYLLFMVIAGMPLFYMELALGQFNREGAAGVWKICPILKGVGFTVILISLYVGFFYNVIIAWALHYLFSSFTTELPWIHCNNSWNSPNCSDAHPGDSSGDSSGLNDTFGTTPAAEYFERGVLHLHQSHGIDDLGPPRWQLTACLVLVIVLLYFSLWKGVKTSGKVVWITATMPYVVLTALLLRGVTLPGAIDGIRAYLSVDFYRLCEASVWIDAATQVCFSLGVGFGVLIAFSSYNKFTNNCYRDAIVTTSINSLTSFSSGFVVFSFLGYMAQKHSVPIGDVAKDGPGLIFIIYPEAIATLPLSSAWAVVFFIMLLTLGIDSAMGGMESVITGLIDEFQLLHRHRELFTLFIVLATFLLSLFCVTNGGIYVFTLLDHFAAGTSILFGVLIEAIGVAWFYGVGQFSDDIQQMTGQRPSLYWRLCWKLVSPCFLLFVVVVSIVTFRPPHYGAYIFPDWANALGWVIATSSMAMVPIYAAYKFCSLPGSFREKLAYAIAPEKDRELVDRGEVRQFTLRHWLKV

[6] = Plasma clearance in NMRI mouse at 0.2 mg/kg, iv as bolus dose or 0.5 mg/kg, po via gavage measured over 6 hrs; format: ADME, organism-based
[7] = Oral bioavailability in NMRI mouse at 0.5 mg/kg via gavage measured over 6 hrs measured over 6 hrs; format: ADME, organism-based; conditions: in vivo
[8] = target: T1, Cyclin-dependent kinase 8; test: Inhibition of CDK8 in human COLO205 cells expressing APC mutant assessed as suppression of WNT pathway by luciferase reporter gene assay; format: cell-based; conditions: colo 205
Target sequence in this assay (P49336 whole entry, looked up, change not shown): as the sequence (P49336 whole entry, looked up, change not shown) above

[9] = Antitumor activity against human SW620 cells xenografted in NCr athymic mouse assessed as tumor growth inhibition at 100 mg/kg, po qd administered for 16 days relative to control; format: functional, SW-620
Summary of the method: (§1)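 Female NCr athymic mice bearing SW620 human colorectal carcinoma xenografts were dosed orally for 16 days. Growth inhibition was expressed as T/C ratio based on final tumor weights versus vehicle controls.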

Mus musculus [10] = test: Toxicity in NCr athymic mouse xenografted with human SW620 cells assessed as effect on body weight at 100 mg/kg, po qd administered for 16 days; format: organism-based, SW-620; conditions: in vivo, 384 h
Summary of the method: (§2)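 Female NCr athymic mice bearing SW620 colorectal xenografts received oral treatment for 16 days. Body weights were recorded and expressed as % of day 0 values.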

[11] = Half life in Beagle dog at 0.2 mg/kg, iv as bolus dose or 0.5 mg/kg, po via gavage; format: ADME, organism-based, Canis lupus familiaris; conditions: in vivo
[12] = Volume of distribution at steady state in Wistar rat at 0.2 mg/kg, iv as bolus dose or 0.5 mg/kg, po via gavage measured over 6 hrs; format: ADME, organism-based; conditions: in vivo, read-out: Vdss
[13] = Inhibition of CYP450 (unknown origin); format: ADME, Homo sapiens
[14] = Half life in NMRI mouse at 0.2 mg/kg, iv as bolus dose or 0.5 mg/kg, po via gavage; format: ADME, organism-based; conditions: in vivo
Mus musculus [15] = test: Toxicity in NCr athymic mouse xenografted with human SW620 cells assessed as drug tolerance at 50 mg/kg, po bid administered for 16 days; format: organism-based, SW-620; conditions: in vivo, 384 h; summary of the method: as §2
[16] = Plasma clearance in Beagle dog at 0.2 mg/kg, iv as bolus dose or 0.5 mg/kg, po via gavage measured over 48 hrs; format: ADME, organism-based, Canis lupus familiaris
[17] = Intrinsic clearance in mouse liver microsomes at 1 uM preincubated for 5 mins followed by NADPH addition measured after 5 to 30 mins by LC-MS/MS analysis; format: ADME; conditions: read-out: CLH
[18] = Fraction unbound in NMRI mouse plasma at 0.2 mg/kg, iv as bolus dose or 0.5 mg/kg, po via gavage measured over 6 hrs; format: ADME, organism-based
[19] = Oral bioavailability in Wistar rat at 0.5 mg/kg via gavage measured over 6 hrs; format: ADME, organism-based; conditions: in vivo
hERG (KCNH2) = hERG (KCNH2) (Homo sapiens, UniProt Q12809); test: Inhibition of human ERG at 10 uM relative to control
Chain of hERG (KCNH2) (Q12809 whole entry): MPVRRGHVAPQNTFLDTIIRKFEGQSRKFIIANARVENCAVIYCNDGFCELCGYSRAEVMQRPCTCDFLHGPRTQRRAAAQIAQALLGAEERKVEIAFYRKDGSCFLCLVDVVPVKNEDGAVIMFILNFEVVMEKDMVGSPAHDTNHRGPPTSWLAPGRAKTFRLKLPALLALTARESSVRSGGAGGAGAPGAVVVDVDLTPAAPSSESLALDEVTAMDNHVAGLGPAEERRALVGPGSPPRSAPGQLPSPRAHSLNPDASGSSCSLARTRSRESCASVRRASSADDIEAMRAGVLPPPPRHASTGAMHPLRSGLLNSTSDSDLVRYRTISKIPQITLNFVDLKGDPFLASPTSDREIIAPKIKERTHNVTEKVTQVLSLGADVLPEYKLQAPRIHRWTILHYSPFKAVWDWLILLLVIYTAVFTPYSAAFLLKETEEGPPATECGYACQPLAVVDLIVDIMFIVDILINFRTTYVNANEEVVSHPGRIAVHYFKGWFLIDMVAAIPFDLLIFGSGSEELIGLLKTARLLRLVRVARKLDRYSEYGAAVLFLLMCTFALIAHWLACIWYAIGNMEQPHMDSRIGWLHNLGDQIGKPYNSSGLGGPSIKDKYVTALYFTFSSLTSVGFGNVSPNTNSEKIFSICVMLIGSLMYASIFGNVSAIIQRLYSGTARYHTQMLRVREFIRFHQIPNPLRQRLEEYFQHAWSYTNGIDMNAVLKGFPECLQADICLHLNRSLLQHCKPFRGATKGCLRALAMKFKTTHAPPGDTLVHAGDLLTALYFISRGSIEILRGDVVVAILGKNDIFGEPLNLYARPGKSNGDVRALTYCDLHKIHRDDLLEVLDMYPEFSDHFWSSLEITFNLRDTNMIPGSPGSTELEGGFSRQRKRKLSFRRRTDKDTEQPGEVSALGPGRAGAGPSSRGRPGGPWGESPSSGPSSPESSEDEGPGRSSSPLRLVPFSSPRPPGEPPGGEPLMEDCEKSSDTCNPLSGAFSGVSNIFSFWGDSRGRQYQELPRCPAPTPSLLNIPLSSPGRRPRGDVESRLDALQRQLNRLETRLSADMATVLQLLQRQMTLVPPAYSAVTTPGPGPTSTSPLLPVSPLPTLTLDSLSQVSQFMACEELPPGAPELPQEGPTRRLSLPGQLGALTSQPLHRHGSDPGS

Mus musculus [20] = test: In vivo inhibition of CDK8-mediated STAT1 phosphorylation at Ser727 in human SW620 cells xenografted in NCr athymic mouse at 100 mg/kg, po qd administered for 16 days measured 2 to 24 hrs post last dose by immunoassay; format: functional, organism-based; conditions: SW-620
Summary of the method: (§3)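 SW620 xenografts in female NCr athymic mice were dosed orally for 16 days. Phospho-STAT1 Ser727 was measured by Luminex immunoassay, normalized to total STAT1 and expressed as % of vehicle controls at each time point (2 h to 24 h after dosing).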

[21] = target: T1, Cyclin-dependent kinase 8; test: Inhibition of CDK8 in human PA1 cells assessed as suppression of WNT3a ligand-induced WNT pathway by luciferase reporter gene assay; format: cell-based, PA-1
Target sequence in this assay (P49336 whole entry): as the sequence (P49336 whole entry, looked up, change not shown) above

[22] = Intrinsic clearance in human liver microsomes at 1 uM preincubated for 5 mins followed by NADPH addition measured after 5 to 30 mins by LC-MS/MS analysis; format: ADME; conditions: read-out: CLH
[23] = Oral bioavailability in Beagle dog at 0.5 mg/kg via gavage measured over 48 hrs; format: ADME, organism-based, Canis lupus familiaris; conditions: in vivo
[24] = Thermodynamic solubility of the compound in PBS at pH 7.4; format: physicochemical; conditions: read-out: Therm_solubility
Mus musculus [25] = test: Toxicity in NCr athymic mouse xenografted with human SW620 cells assessed as drug tolerance at 100 mg/kg, po qd administered for 16 days; format: organism-based, SW-620; conditions: in vivo, 384 h; summary of the method: as §2
[26] = Plasma clearance in Beagle dog at 0.2 mg/kg, iv as bolus dose or 0.5 mg/kg, po via gavage measured over 48 hrs relative to hepatic blood flow; format: ADME, organism-based, Canis lupus familiaris, Liver; conditions: in vivo
[27] = target: T1, Cyclin-dependent kinase 8; test: Inhibition of CDK8 in human SW620 cells assessed as decrease in STAT1 phosphorylation at Ser727; format: cell-based, SW-620
Target sequence in this assay (P49336 whole entry): as the sequence (P49336 whole entry, looked up, change not shown) above

[28] = Fraction unbound in Wistar rat plasma at 0.2 mg/kg, iv as bolus dose or 0.5 mg/kg, po via gavage measured over 6 hrs; format: ADME, organism-based
Mus musculus [29] = test: In vivo inhibition of CDK8-mediated STAT1 phosphorylation at Ser727 in human SW620 cells xenografted in NCr athymic mouse at 50 mg/kg, po bid administered for 16 days measured 2 to 24 hrs post last dose by immunoassay; format: functional, organism-based; conditions: SW-620; summary of the method: as §3
Mus musculus [30] = test: Toxicity in NCr athymic mouse xenografted with human SW620 cells assessed as body weight loss at 50 mg/kg, po bid administered for 16 days; format: organism-based, SW-620; conditions: in vivo, 384 h; summary of the method: as §2
CDK8/Cyclin C = CDK8/Cyclin C (Homo sapiens, UniProt P49336); test: Inhibition of Alexa647 tracer binding to full length recombinant human His-tagged CDK8/cyclin C expressed in Baculovirus expression system preincubated for 20 mins followed by tracer addition and incubated in dark for 60 mins by FRET-based Lanthascreen assay
Chain of CDK8/Cyclin C (P49336 whole entry): as the sequence (P49336 whole entry, looked up, change not shown) above
Chain of CDK8/Cyclin C (P24863 whole entry, further chain): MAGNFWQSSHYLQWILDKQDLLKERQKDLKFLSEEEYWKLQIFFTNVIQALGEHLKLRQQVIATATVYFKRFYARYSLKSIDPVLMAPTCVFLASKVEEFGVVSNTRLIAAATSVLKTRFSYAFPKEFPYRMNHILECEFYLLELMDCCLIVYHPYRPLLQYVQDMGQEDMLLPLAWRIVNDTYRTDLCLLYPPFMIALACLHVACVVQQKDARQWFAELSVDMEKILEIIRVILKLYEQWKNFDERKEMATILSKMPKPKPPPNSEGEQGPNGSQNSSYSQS

[31] = Half life in Wistar rat at 0.2 mg/kg, iv as bolus dose or 0.5 mg/kg, po via gavage; format: ADME, organism-based; conditions: in vivo
[32] = Volume of distribution at steady state in Beagle dog at 0.2 mg/kg, iv as bolus dose or 0.5 mg/kg, po via gavage measured over 48 hrs; format: ADME, organism-based, Canis lupus familiaris; conditions: in vivo, read-out: Vdss
[33] = Antitumor activity against human SW620 cells xenografted in NCr athymic mouse assessed as tumor growth inhibition at 50 mg/kg, po bid administered for 16 days relative to control; format: functional, SW-620; summary of the method: as §1
[34] = Plasma clearance in Wistar rat at 0.2 mg/kg, iv as bolus dose or 0.5 mg/kg, po via gavage measured over 6 hrs; format: ADME, organism-based
[35] = Plasma clearance in Wistar rat at 0.2 mg/kg, iv as bolus dose or 0.5 mg/kg, po via gavage measured over 6 hrs relative to hepatic blood flow; format: ADME, organism-based, Liver; conditions: in vivo
[36] = target: Glycogen synthase kinase-3 alpha (Homo sapiens) (UniProt P49840); test: Inhibition of GSK-3alpha (unknown origin) at 1 uM relative to control
Chain of Glycogen synthase kinase-3 alpha (Homo sapiens) (P49840 2-483 limits assumed): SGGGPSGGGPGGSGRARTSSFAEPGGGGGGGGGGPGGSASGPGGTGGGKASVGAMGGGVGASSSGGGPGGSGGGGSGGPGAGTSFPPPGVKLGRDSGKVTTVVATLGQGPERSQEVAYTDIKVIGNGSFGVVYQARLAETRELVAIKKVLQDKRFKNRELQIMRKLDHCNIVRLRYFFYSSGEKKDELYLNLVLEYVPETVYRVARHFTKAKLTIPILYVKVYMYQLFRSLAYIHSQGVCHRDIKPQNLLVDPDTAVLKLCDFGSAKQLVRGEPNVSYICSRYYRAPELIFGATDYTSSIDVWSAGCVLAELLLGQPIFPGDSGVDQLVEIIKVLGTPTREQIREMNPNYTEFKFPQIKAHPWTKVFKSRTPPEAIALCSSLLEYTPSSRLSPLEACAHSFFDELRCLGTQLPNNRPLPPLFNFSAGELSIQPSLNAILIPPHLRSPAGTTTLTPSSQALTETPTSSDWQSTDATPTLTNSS

[37] = Plasma clearance in NMRI mouse at 0.2 mg/kg, iv as bolus dose or 0.5 mg/kg, po via gavage measured over 6 hrs relative to hepatic blood flow; format: ADME, organism-based, Liver; conditions: in vivo
[38] = Thermodynamic solubility of the compound in FaSSIF at pH 6.5; format: physicochemical; conditions: read-out: Therm_solubility
[39] = Intrinsic clearance in rat liver microsomes at 1 uM preincubated for 5 mins followed by NADPH addition measured after 5 to 30 mins by LC-MS/MS analysis; format: ADME; conditions: read-out: CLH
[40] = Fraction unbound in Beagle dog plasma at 0.2 mg/kg, iv as bolus dose or 0.5 mg/kg, po via gavage measured over 48 hrs; format: ADME, organism-based, Canis lupus familiaris
[41] = Efflux ratio of permeability in human Caco2 cells at 1 uM after 2 hrs by Transwell assay; format: ADME, cell-based; conditions: Caco-2
[42] = Apparent permeability from apical to basolateral side in human Caco2 cells at 1 uM after 2 hrs by Transwell assay; format: ADME, cell-based; conditions: Caco-2
[43] = Thermodynamic solubility of the compound in FeSSIF at pH 5; format: physicochemical; conditions: read-out: Therm_solubility

With `Cc1n[nH]c2ncc(C(=O)N3CCC[C@H]3c3ccc(Cl)cc3)cc12` the pIC50 [1] was 7.49, the Vd [2] was 0.59 L/kg and the solubility kinetic [3] was > 200 µM. The pIC50 [4] was 8.19, the pIC50 [5] was 5.07 and the clearance [6] was 22.8 mL/min/kg. The bioavailability [7] was 25%, the pIC50 [8] was 8.05 and the T/C [9] was 57%. The Activity (Mus musculus [10]) was “Non-Toxic”, the half-life [11] was 49.8 min and the Vd [12] was 1.62 L/kg. The pIC50 [13] was < 4.70, the half-life [14] was 27 min and the Activity (Mus musculus [15]) was “Non-Toxic”. For the same compound, the clearance [16] was 22.5 mL/min/kg, the microsomal CLint at 1 µM [17] was < 10 µL/min/mg and the fraction unbound at 6 h [18] was 0.13. The bioavailability [19] was 66%, the inhibition at 10 µM (hERG (KCNH2)) was 18% and the inhibition (Mus musculus [20]) was “Active”. For the same compound, the pIC50 [21] was 7.28, the microsomal CLint at 1 µM [22] was 45 µL/min/mg and the bioavailability [23] was 39%. The solubility thermodynamic [24] was 399 µg/mL (≈ 1170 µM), the Activity (Mus musculus [25]) was “Non-Toxic” and the CL [26] was 53.8%. For the same compound, the pIC50 [27] was 8.10, the fraction unbound at 6 h [28] was 0.19 and the inhibition (Mus musculus [29]) was “Active”. The Activity (Mus musculus [30]) was “Non-Toxic”, the pIC50 (CDK8/Cyclin C) was 8.59 and the half-life [31] was 51.6 min. It also gave a Vd [32] of 1.47 L/kg, a T/C [33] of 49% and a clearance [34] of 25 mL/min/kg. For the same compound, the CL [35] was 34.6%, the inhibition [36] was > 50% and the CL [37] was 22.5%. The solubility thermodynamic [38] was 628 µg/mL (≈ 1840 µM), the microsomal CLint at 1 µM [39] was < 10 µL/min/mg and the fraction unbound at 48 h [40] was 0.5. For the same compound, the efflux ratio at 2 h, 1 µM [41] was 1.5, the Papp A→B at 2 h, 1 µM [42] was 44 ×10⁻⁶ cm/s and the solubility thermodynamic [43] was 836 µg/mL (≈ 2450 µM).
